Assay results: PMC3149845 (The Journal of neuroscience : the official journal of the …, 2011)

Molecular target: T1, smTas1R2/hTas1R3 (Saimiri sciureus, UniProt A3QP08)
T1 sequence (A3QP08 20-834): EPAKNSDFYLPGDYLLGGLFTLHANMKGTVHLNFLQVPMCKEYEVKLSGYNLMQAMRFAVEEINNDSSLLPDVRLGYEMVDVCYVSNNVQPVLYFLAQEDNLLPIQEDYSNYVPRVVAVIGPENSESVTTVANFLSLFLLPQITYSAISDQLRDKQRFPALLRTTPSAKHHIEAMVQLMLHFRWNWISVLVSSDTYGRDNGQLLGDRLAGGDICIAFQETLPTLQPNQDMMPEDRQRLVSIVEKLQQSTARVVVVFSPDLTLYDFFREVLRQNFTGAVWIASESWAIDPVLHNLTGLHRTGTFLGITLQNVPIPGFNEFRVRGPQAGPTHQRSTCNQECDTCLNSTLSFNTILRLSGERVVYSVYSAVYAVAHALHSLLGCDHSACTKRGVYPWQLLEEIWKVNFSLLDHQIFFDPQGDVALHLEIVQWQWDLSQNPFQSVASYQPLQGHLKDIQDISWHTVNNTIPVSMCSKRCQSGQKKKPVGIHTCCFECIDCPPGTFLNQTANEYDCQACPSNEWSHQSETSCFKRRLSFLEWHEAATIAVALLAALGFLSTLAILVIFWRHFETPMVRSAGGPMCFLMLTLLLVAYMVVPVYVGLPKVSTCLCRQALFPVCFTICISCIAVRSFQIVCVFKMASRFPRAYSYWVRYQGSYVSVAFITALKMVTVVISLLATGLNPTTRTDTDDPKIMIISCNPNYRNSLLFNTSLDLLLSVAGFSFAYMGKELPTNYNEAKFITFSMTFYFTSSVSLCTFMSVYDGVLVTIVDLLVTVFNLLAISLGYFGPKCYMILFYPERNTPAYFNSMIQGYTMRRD
T1 sequence (Q7RTX0 21-852 partner): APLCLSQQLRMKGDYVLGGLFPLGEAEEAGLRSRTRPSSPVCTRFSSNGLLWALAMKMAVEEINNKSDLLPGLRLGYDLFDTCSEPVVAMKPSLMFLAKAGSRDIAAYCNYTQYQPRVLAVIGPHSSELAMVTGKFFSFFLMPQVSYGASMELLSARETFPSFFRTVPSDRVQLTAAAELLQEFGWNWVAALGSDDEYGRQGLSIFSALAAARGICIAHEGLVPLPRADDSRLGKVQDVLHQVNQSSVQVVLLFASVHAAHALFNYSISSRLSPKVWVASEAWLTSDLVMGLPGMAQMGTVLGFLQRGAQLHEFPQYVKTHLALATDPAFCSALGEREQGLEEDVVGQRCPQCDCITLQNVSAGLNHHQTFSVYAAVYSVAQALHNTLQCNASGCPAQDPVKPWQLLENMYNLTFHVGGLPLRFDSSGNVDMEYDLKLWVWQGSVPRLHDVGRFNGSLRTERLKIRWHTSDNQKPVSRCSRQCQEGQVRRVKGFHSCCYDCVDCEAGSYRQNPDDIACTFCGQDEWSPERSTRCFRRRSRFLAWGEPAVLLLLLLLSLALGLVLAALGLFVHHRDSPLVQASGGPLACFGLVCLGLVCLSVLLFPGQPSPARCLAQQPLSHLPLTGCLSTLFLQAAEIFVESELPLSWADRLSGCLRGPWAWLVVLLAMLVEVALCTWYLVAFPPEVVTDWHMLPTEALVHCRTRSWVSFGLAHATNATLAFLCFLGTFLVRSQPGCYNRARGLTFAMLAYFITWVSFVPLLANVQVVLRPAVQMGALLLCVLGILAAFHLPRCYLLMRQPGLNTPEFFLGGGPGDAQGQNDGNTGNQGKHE
Test: Ca2+ mobilization, mismatched receptor
Format: cell-based, human/squirrel monkey
Details: aspartame 10mM, neotame 1mM, sucralose 2 mM, D-tryptophan 5mM, sucrose 150mM
Procedure, shortened: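 HEK293E cells grown at 37°C in Opti-MEM with 5% FBS and seeded at 50,000/well. Cells co-lipofected with Tas1R plasmids and Gα16-gust44 (0.06 μg each per well); medium changed at 20 h, assayed 24 h later. Cells loaded 1 h with Fluo-4 AM in HEPES-buffered HBSS. Tastant added at 30 s; fluorescence (ex 488/em 525 nm) read every 2 s for 150 s more. ΔF/F normalised to human receptor maximal sucralose response; mean ± SEM, three independent experiments.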

With `OC[C@H]1O[C@H](O[C@]2(CCl)O[C@H](CCl)[C@@H](O)[C@@H]2O)[C@H](O)[C@@H](O)[C@H]1Cl` [sucralose] the “calcium response to sweetener” value was “remained intact or reduced”.
